# Compound activity (PubChem BioAssay)
# Only some compounds are listed: those with a hit (about 3.3% of all), similar ones and a draw of the others.
# PglD inh: C. jejuni PglD acetyltransferase inhibitors, primary screen, biochemical, DTNB colorimetric, single point | UDP-N-acetylbacillosamine N-acetyltransferase PglD (Campylobacter jejuni) | purified PglD enzyme, DTNB colorimetric CoA detection | inhibition, % at 12.5 µM | 0.098% of 360,000 active; in the data active = inhibition above about 16%, passing the limit was not always enough; inconclusive = no clear call, values can overlap the other calls
# FGF22 binding: binders of human FGF22 protein, primary screen, FGF22 synaptogenesis inhibitor project, biophysical, thermal shift, single point; Fibroblast growth factor 22 (Homo sapiens), Q9HCT0; recombinant FGF22 thermal shift, SYPRO orange fluorescence; percent of sucrose octasulfate shift, DMSO zero; activity (Tm shift, normalised), % at 9.99 µM; 1.5% of 340,000 active; AID 651658, 2012;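 active = mean Tm shift, scaled 0 neutral to 100 positive control, at about 1.3% or above, every replicate too, limit read from the data; inconclusive = no clear call, values can overlap the other calls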
# C2C12 statin: suppressors of statin myotoxicity in C2C12 myotubes, primary screen, cell-based, single point, plate reader; C2C12 myotubes + simvastatin, ATP luminescence, 48 h; scaled: DMSO 0, geranylgeraniol control 100; rescue of ATP level, % at 7.49 µM; AID 602340, 2012; 0.78% of 330,000 active;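 active = mean ATP rescue above about 67%, or every replicate alone reaching that limit, limit read from the data, passing the limit was not always enough; inconclusive = no clear call, values can overlap the other calls; inactive = mean under the limit and some replicate under it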;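 note: myotubes were challenged with 10 µM simvastatin during compound exposure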
# Xi reactivation: activators of inactive X chromosome reactivation, primary screen, imaging, XiGFP fibroblasts, GFP high-content imaging, set 2; XiGFP mouse fibroblasts, % GFP-positive cells imaging, 3 d; cells co-treated with 5-aza-dC sensitizer; scaled so ellipticine positive control = 100%; activation, % at 7.58 µM; 0.055% of 360,000 active; AID 743238, 2013;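 active = mean normalized replicate activation at least 10% and every replicate at or above 10%; inconclusive = only one of the two criteria met; inactive = mean below 10% and not all replicates reach 10%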;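 note: 0% = median of on-plate neutral control wells and 100% = ellipticine 6 µM median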
#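 System: SV40-immortalized XiGFP fibroblast cells, line 68-5-11 / Incubation: 3-day compound exposure, then 15 min fixation at room temperature / Compound: single concentration per compound, delivered by pin transfer / Buffer or medium: DMEM plus 5-aza-dC sensitizer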
# DENV2 CPE: inhibitors of DENV2 cytopathic effect, primary screen, cell-based, plate reader, single concentration. CPE inhibition, % at 9.99 µM. 1.7% of 350,000 active. DENV2-infected cells, cytopathic effect rescue; in the data active = CPE inhibition above about 20%, passing the limit was not always enough; inconclusive = no clear call, values can overlap the other calls; tested in BHK-21 cells;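 note: 0% = median of neutral control wells and 100% = median of positive control wells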
# E-selectin induc: E-selectin induction in HUVECs, primary screen, imaging, HUVEC, immunofluorescence imaging, single point; 0.37% of 260,000 active; activation, % at 7.58 µM; normalized: neutral wells 0, TNF-alpha wells 100; P16581;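 active = mean E-selectin-positive cell signal at least 10% of the positive control, reached in at least 60% of replicates, without over 20% cell loss; inconclusive = no rule given, readout overlaps actives, possibly toxicity-flagged; inactive = the rest, including those meeting only one limit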
# Target sequence (P16581 whole entry, looked up): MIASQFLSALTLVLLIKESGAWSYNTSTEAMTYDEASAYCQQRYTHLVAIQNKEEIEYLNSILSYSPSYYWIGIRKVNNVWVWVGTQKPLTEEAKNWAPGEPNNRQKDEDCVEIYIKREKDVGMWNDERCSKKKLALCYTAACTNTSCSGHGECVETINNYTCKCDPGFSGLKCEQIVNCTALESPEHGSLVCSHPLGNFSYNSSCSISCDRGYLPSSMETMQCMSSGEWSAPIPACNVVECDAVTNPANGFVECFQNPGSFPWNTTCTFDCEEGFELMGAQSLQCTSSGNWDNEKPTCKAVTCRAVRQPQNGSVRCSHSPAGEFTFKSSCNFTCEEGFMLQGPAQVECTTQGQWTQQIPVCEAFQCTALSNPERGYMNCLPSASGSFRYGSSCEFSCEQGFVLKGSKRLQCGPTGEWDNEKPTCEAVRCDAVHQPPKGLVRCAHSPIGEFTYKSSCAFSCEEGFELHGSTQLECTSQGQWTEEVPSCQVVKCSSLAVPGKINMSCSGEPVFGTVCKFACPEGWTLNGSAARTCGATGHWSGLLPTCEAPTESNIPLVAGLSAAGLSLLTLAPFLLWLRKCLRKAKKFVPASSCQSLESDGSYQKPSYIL
#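 Material: HUVEC primary endothelial cells; Amount: 3,000 cells per well; Dosing: single concentration; Medium: EGM-2 growth medium on 0.1% gelatin-coated wells; Read-out basis: percent E-selectin-positive cells; Signal: immunofluorescence imaging; Control set: TNF-alpha, DMSO.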
# * hit, by the source's call; ? = inconclusive; . = no result shown.
SMILES,PglD inh,FGF22 binding,C2C12 statin,Xi reactivation,DENV2 CPE,E-selectin induc
CCCCC(=O)Nc1cccc(NC(=O)C(C)C)c1,-2,.,.,.,.,.
O=C(CCNC(=O)C1CCN(S(=O)(=O)c2ccccc2)CC1)NCc1cccnc1,-5,43*,-13,0,0,0
CCCCn1c(NC(=O)CC)c(C#N)c2nc3ccccc3nc21,-4,.,.,.,.,.
COCCCC1CCN(C(=O)C2CCC(=O)N(CCc3ccccc3)C2)CC1 (stereo not given),0,0,.,0,5,-1
CN(C(=O)COC(=O)c1n[nH]c2ccccc12)c1ccccc1,.,0,.,0,.,.
COc1ccc(CNc2ncnc3c2[nH]c2cc(OC)c(OC)cc23)cc1,-5,0,.,0,6,67*
O=S(=O)(c1ccc(-c2ccccc2)cc1)N1CCOCC1,2,.,-17,.,.,.
COc1cc(S(=O)(=O)N2CCN(C)CC2)ccc1Cl,1,0,-1,.,2,.
C[C@@H]1CN([C@H](C)CO)C(=O)Cc2cc(NC(=O)Nc3ccc(F)cc3)ccc2O[C@@H]1CN(C)Cc1ccc(C(=O)O)cc1,-1,.,26,0,-5,-13
COc1ccc(NC(=O)CN(C)CC(=O)Nc2ccc(Cl)c(S(=O)(=O)N(C)C)c2)cc1,-1,43*,10,1,8,0
C(=N\Nc1nc(-c2ccccc2)cs1)/c1cccnc1,-2,.,-56,.,.,.
O=C(N[C@@H]1C[C@@H]2O[C@@H](CO)CC[C@@H]2O[C@@H]1CCc1ccc(C#Cc2ccccc2)cc1)c1ccccn1,.,.,.,.,11,.
COc1cccc(/C=C/C(=O)OCC(=O)NC2CCCCCCC2)c1,-1,26*,-9,0,-4,0
N#C[C@@H]1[C@@H](c2ccccc2)[C@@H](CO)N1S(=O)(=O)Cc1ccccc1,-4,0,16,0,3,0
N#C[C@@H]1[C@H](c2ccc(C3=CCCCC3)cc2)[C@H](CO)N1C(=O)NC1CCCC1,.,.,.,0,27*,0
CO[C@@H]1CN(C)C(=O)c2ccc(NC(=O)c3nc4ccccc4s3)cc2OC[C@@H](C)N(Cc2ccccc2)C[C@H]1C,2,0,11,0,-5,0
O=C(COC(=O)c1cn(-c2ccccc2)nc1-c1ccc(F)cc1)Nc1ncc(Cl)cc1Cl,.,44*,.,0,-4,.
COCc1cc(CN2CCN(Cc3ccsc3)C(CCO)C2)ccc1OC (stereo not given),.,43*,.,0,3,2
C[C@@H]1CN([C@@H](C)CO)C(=O)c2cc(NC(=O)Nc3ccc4c(c3)OCO4)ccc2O[C@@H](C)CCCCO[C@H]1CN(C)CC1CCCCC1,3,1.4*,-11,0,-6,0
NC(=O)c1ccsc1NC(=O)C1CCCN1S(=O)(=O)c1ccc(Cl)cc1 (stereo not given),-5,.,20,.,.,.
c1ccc(-c2cn(C[C@H]3CC[C@@H]([C@@H]4CC[C@H](Cn5cc(-c6ccccc6)nn5)O4)O3)nn2)cc1,4,0,-5,0,34*,0
O=C(CN1CCN(Cc2ccccc2)CC1)N1N=CCC1c1ccccc1 (stereo not given),.,0,.,0,2,.
CCCNC(=O)C[C@@H]1C[C@H]2c3cc(NC(=O)Nc4ccccc4)ccc3O[C@H]2[C@H](CO)O1,3,0,2,0,0,0
CN(C)C(=O)c1cccc(-c2ccc3c(c2)[C@H]2[C@H](CCN2S(=O)(=O)c2ccccc2)[C@@H](CO)N3)c1,2,0,1,0,-3,0
COc1ccc(NC(=O)Nc2cccc3c2O[C@@H](CN(C)C(=O)NC2CCCCC2)[C@@H](C)CN([C@@H](C)CO)C3=O)cc1,4,0,16,0,-4,-5
SMILES,PglD inh,FGF22 binding,C2C12 statin,Xi reactivation,DENV2 CPE,E-selectin induc
CCCS(=O)(=O)N1CCN(S(=O)(=O)c2ccccc2[N+](=O)[O-])CC1,.,43*,.,0,-3,.
C/C(N)=C(/C#N)C(=O)CSc1cc(C)c2ccccc2n1,-8,43*,-1,0,6,.
O=C(CN1C(=O)c2ccccc2C1=O)Nc1cc([N+](=O)[O-])ccc1O,14,44*,.,0,1,1
COc1cccc(C2Oc3ccccc3C3CC(c4cccs4)=NN32)c1 (stereo not given),1,0,.,0,81*,0
CN1CCN(C(=O)C[C@H]2CC[C@H]3[C@@H](COC[C@H](O)CN3S(=O)(=O)c3cccc(Cl)c3)O2)CC1,-2,0,7,0,0,0
Nc1[nH]c(C(=O)c2ccc(Br)cc2)c(-c2ccncc2)c1C(=O)NCCc1c[nH]c2ccccc12,.,0,.,0,20*,0
CC(C)NC(=O)N1CCCCN2[C@@H](CO)[C@@H](c3ccc(C#CC4CC4)cc3)[C@@H]2C1,5,0,-29,0,40*,0
CC1(C)NC(=O)N(CC(O)Cn2nnc3ccccc32)C1=O (stereo not given),2,.,131*,.,.,.
COC(=O)[C@]1(Cc2ccccc2)N[C@H](CN(C)C(=O)c2ccccc2)[C@@H]2C(=O)N(Cc3ccccc3)C(=O)[C@@H]21,1,43*,-3,0,7,0
